Consider 1 compound from ChEMBL document CHEMBL4680102, “Design, Synthesis, and Biological Activity of Substrate Competitive SMYD2 Inhibitors” (J Med Chem, 2016).

In brackets after ≈: the same amount, converted by molar mass. Activity calls are given as the source filed them. No cut-off for these calls is given here. Some results are limits rather than exact numbers.

What is called solubility is how much of the substance goes into solution per volume. A lower solubility goes with little dissolved substance. Usually fraction unbound stands for free concentration divided by total concentration. Low readings indicate little free substance, high ones much free substance. As a reminder, the IC50 is the concentration at which inhibition is half-maximal. What is called EC50 is the concentration that produces a half-maximal response.

A short description of data set [1]: Solubility of compound in 0.1 M phosphate buffer at pH 7.4 at 25 degC after 24 hrs. In kind it is physicochemical. The procedure, abridged:
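Solid sample shaken 24 h in 0.1 M phosphate buffer, pH 7.4, 25 °C.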

The nature of data set [2]: Unbound fraction in human plasma by equilibrium dialysis. In kind it is ADME, cell-free. Put shortly:
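Human plasma, compound added from DMSO stock; fraction unbound (fu%) by equilibrium dialysis.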
(In equilibrium dialysis only unbound substance equilibrates across the membrane.)

The target in data set [3] is T1, N-lysine methyltransferase SMYD2 (Homo sapiens, UniProt Q9NRG4). Description: Inhibition of SMYD2 (unknown origin).
T1 sequence (Q9NRG4 whole entry): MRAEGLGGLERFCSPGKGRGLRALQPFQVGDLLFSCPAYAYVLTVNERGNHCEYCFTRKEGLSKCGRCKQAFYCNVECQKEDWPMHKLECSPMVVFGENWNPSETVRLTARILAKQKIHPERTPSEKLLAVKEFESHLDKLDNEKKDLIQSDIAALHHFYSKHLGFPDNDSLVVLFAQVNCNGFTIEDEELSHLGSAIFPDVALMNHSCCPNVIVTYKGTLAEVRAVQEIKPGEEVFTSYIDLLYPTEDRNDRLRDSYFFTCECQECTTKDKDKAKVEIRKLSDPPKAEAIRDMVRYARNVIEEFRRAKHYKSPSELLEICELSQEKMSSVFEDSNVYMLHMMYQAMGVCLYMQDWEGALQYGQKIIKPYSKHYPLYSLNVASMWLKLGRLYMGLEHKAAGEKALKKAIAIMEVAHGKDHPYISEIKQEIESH
Data set [4] has as its target T1, N-lysine methyltransferase SMYD2. Put plainly: Inhibition of SMYD2 (unknown origin) expressed in human U2OS cells assessed as reduction in monomethylated p53 levels incubated for 24 hrs by immunofluorescence assay. The format is cell-based. The procedure, abridged:
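U2OS plated 8,000 cells/well, transfected (Fugene) with FLAG-tagged wild-type SMYD2 construct. Compound from DMSO in media (final DMSO 0.2%), 24 h. Cells PFA-fixed, stained with anti-FLAG (1:800), polyclonal anti-monomethyl p53 K370 peptide antibody (1:1000) and DAPI, then imaged. IC50 from fluorescent intensity per cell for methylation; DAPI count gave the cell-count IC50.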

A short description of data set [5]: Intrinsic clearance in human liver microsomes. To be noted: read-out: CLH. The format is ADME, Microsome.
Data set [6] concerns the target T1, N-lysine methyltransferase SMYD2. Put plainly: Ratio of IC50 for SMYD2 (unknown origin) to IC50 for inhibition of SMYD2 (unknown origin) expressed in human U2OS cells. In kind it is cell-based.
Data set [7] has as its system HCT-116. Description: Antiproliferative activity against human HCT-116 cells contains wild-type p53 gene assessed as reduction in cell viability at 0.03 to 30 uM incubated for 72 hrs by Alamar blue based assay. The format is functional. The following applies: dose 0.03-30 µM. Put shortly: (§1)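 Matched p53 wild-type/deficient pairs (HCT116 p53+/+ and p53-/-; RKO-neo and RKO-E6a) seeded in triplicate, attached overnight. Media replaced with DMSO control or compound media, 0.03 to 30 µM, 72 h. Viability read as fluorescence after AlamarBlue incubation. Triplicate in two separate experiments; mean ±SEM.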
(In general: Resazurin is reduced to fluorescent resorufin, in cell work by metabolically active cells.)

Data set [8] relates to HCT-116. Put plainly: Antiproliferative activity against human HCT-116 cells deficient in p53 gene assessed as reduction in cell viability at 0.03 to 30 uM incubated for 72 hrs by Alamar blue based assay. In kind it is functional. To be noted: dose 0.03-30 µM. Put shortly:
as §1

The test system of a further data set is RKO. Put plainly: Antiproliferative activity against human RKO cells assessed as reduction in cell viability at 0.03 to 30 uM incubated for 72 hrs by Alamar blue based assay. In kind it is functional. To be noted: dose 0.03-30 µM. Put shortly: as §1
The next data set has as its system RKOE6. Put plainly: Antiproliferative activity against human RKOE6 cells assessed as reduction in cell viability at 0.03 to 30 uM incubated for 72 hrs by Alamar blue based assay. The format is functional. The following applies: dose 0.03-30 µM. The procedure, abridged:
as §1

In turn, `N#Cc1cc(C(=O)NCCCN2CCCC2)cc(-c2ccccc2N2CCN(CCc3ccc(Cl)c(Cl)c3)CC2)c1` had a solubility at 24 h in [1] of 34 µM (≈ 20.1 µg/mL). This compound gave a fraction unbound in [2] below 0.01. Also, the IC50 in data set [3] was 138 nM; in data set [4] it was 670 nM. Besides, the EC50 in data set [4] amounted to 425 nM. Moreover, the microsomal CLint in data set [5] was determined as 73 µL/min/mg. Further, the Ratio IC50 in data set [6] is above 2. In addition, the result in the data set with HCT-116 [7], with HCT-116 [8], with RKO and in the data set on RKOE6 was Active.
